The source made the active and inactive calls. The rule behind the calls is not given here.
How the values were obtained:
[1] = biological target: T1, Orexin receptor type 2 (Homo sapiens) (UniProt O43614); experiment: Antagonist activity at human OX2 receptor expressed in CHO-RD-HGA16 cells assessed as inhibition of orexin-A-induced calcium mobilization at 10 uM preincubated for 15 mins followed by orexin-A addition measured every 1.52 secs over 60 secs by calcium 5 dye-based fluorescence assay relative to control; type: functional, cell-based
T1 sequence (whole entry): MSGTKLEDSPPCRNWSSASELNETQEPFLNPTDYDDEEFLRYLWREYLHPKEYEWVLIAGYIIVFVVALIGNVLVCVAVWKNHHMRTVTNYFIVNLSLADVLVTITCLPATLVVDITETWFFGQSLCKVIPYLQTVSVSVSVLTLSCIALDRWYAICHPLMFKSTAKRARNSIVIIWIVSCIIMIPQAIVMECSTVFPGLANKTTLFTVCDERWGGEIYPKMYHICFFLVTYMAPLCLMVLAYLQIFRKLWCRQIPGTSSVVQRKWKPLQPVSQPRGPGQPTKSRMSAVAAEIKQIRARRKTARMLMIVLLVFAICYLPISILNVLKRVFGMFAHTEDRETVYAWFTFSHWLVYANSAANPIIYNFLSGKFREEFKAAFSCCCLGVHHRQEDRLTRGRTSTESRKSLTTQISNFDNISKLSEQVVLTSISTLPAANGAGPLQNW
Method in brief: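 OX2 stable CHO-RD-HGA16 cells, Calcium 5 dye-loaded, were pre-incubated 15 min at 37°C with compound at 10 μM before orexin A addition. Calcium fluorescence was read every 1.52 s for 60 s and percent inhibition of the orexin A response recorded.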

[2] = biological target: T2, Orexin/Hypocretin receptor type 1 (Homo sapiens) (UniProt O43613); experiment: Competitive antagonist activity at human OX1 receptor expressed in CHO-RD-HGA16 cells assessed as inhibition of orexin-A-induced calcium mobilization preincubated for 45 mins followed by orexin-A addition measured every 1.52 secs over 60 secs by calcium 5 dye-based fluorescence assay; type: functional, cell-based
T2 sequence (whole entry): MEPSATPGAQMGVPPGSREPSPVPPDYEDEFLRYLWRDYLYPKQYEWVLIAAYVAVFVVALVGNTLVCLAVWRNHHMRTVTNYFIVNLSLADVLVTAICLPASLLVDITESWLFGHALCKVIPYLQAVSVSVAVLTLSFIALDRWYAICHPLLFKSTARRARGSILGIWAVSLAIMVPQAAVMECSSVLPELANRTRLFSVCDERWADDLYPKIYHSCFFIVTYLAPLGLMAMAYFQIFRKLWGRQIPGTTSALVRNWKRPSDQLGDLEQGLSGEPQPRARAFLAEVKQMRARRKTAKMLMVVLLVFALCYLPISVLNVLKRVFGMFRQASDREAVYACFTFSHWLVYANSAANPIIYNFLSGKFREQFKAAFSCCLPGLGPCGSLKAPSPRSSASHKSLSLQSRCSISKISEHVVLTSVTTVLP
Method in brief: (§1)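 Curve-shift assay in human OX1 CHO-RD-HGA16 cells, with antagonist–receptor pre-incubation lengthened to 45 min or 1 hr before orexin A addition. Calcium 5 fluorescence was monitored, and each point is a composite of at least three experiments in duplicate.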

[3] = biological target: T2, Orexin/Hypocretin receptor type 1 (Homo sapiens); experiment: Competitive antagonist activity at human OX1 receptor expressed in CHO-RD-HGA16 cells assessed as inhibition of orexin-A-induced calcium mobilization preincubated for 1 hr followed by orexin-A addition measured every 1.52 secs over 60 secs by calcium 5 dye-based fluorescence assay; type: functional, cell-based; method in brief: as §1
[4] = biological target: T2, Orexin/Hypocretin receptor type 1 (Homo sapiens); experiment: Competitive antagonist activity at human OX1 receptor expressed in CHO-RD-HGA16 cells assessed as inhibition of orexin-A-induced calcium mobilization compound treated simultaneous with orexin-A by fluorescence assay; type: functional, cell-based
Method in brief: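 Antagonist and orexin A were added simultaneously to Calcium 5-loaded human OX1 CHO-RD-HGA16 cells, with calcium mobilization curve-shift measured. Data are composites of at least three experiments in duplicate.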

[5] = biological target: T2, Orexin/Hypocretin receptor type 1 (Homo sapiens); experiment: Insurmountable antagonist activity at human OX1 receptor expressed in CHO-RD-HGA16 cells assessed as inhibition of orexin-A-induced calcium mobilization preincubated for 15 mins followed by orexin-A addition measured every 1.52 secs over 60 secs by calcium 5 dye-based fluorescence assay; type: functional, cell-based
Method in brief: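 Human OX1 or OX2 stable CHO-RD-HGA16 cells were dye-loaded with Calcium 5, then given a single compound concentration for 15 min at 37°C. Orexin A serial dilutions were added at 19 s and fluorescence read every 1.52 s over 60 s. Orexin A EC50 curves were run with and without compound and fitted to a three-parameter logistic. Apparent Ke was taken from the right-shift; three independent experiments in duplicate, N=2 where Ke >10 μM.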

[6] = biological target: T1, Orexin receptor type 2 (Homo sapiens); experiment: Agonist activity at human OX2 receptor expressed in CHO-RD-HGA16 cells assessed as induction of calcium mobilization at 10 uM measured every 1.52 secs over 60 secs by calcium 5 dye-based fluorescence assay; type: functional, cell-based
Method in brief: (§2)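 Stable CHO-RD-HGA16 lines overexpressing human OX1 or OX2, plated overnight at 25,000 cells/well, 37°C, 5% CO2. Loaded 45 min with Calcium 5 dye in HBSS/20 mM HEPES/2.5 mM probenecid, pH 7.4. Compound tested alone at 10 μM; fluorescence (ex 485/em 525 nm) read every 1.52 s for 60 s.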

[7] = biological target: T2, Orexin/Hypocretin receptor type 1 (Homo sapiens); experiment: Agonist activity at human OX1 receptor expressed in CHO-RD-HGA16 cells assessed as induction of calcium mobilization at 10 uM measured every 1.52 secs over 60 secs by calcium 5 dye-based fluorescence assay; type: functional, cell-based; method in brief: as §2
Homo sapiens [8] = organism: Homo sapiens; experiment: Selectivity ratio of Ke(app) for human OX2 receptor to Ke(app) for human OX1 receptor
Homo sapiens [9] = organism: Homo sapiens; experiment: Selectivity for human OX1 receptor over human OX2 receptor

Row | SMILES | inhibition [1] [%] | further results
1 | COc1ccc(CC2c3ccc(NCCCC(=O)OC(C)(C)C)cc3CCN2CC(=O)NCc2ccccc2)cc1OC (stereo not drawn) | < 50 | inhibition [2]: Active; Ke(app) [3]: 1010 nM; inhibition [4]: Active; inhibition [5]: Active
2 | COc1ccc(CC2c3ccc(NCC(=O)N(C)C)cc3CCN2CC(=O)NCc2ccccc2)cc1OC (stereo not drawn) | < 50 | –
3 | CCOC(=O)C(C)Nc1ccc2c(c1)CCN(CC(=O)NCc1ccccc1)C2Cc1ccc(OC)c(OC)c1 (stereo not drawn) | < 50 | –
4 | COc1ccc(CC2c3ccc(NC(C)=O)cc3CCN2CC(=O)NCc2ccccc2)cc1OC (stereo not drawn) | < 50 | –
5 | CCOC(=O)CCCCCCOc1ccc2c(c1)CCN(CC(=O)NCc1ccccc1)C2Cc1ccc(OC)c(OC)c1 (stereo not drawn) | < 50 | –
6 | CCCCCCN(C)c1ccc2c(c1)CCN(CC(=O)NCc1ccccc1)C2Cc1ccc(OC)c(OC)c1 (stereo not drawn) | < 50 | –
7 | COc1ccc(CC2c3ccc(NCC4CC4)cc3CCN2CC(=O)NCc2ccccc2)cc1OC (stereo not drawn) | < 50 | –
8 | COc1ccc(CC2c3ccc(N(C)Cc4ccccc4)cc3CCN2CC(=O)NCc2ccccc2)cc1OC (stereo not drawn) | < 50 | –
9 | COc1ccc(CC2c3ccc(OCc4ccccc4)cc3CCN2CC(=O)NCc2ccccc2)cc1OC (stereo not drawn) | < 50 | –
10 | CCCN(CCC)c1ccc2c(c1)CCN(CC(=O)NCc1ccccc1)C2Cc1ccc(OC)c(OC)c1 (stereo not drawn) | < 50 | –
11 | COc1ccc(CC2c3ccc(NCc4ccncc4)cc3CCN2CC(=O)NCc2ccccc2)cc1OC (stereo not drawn) | < 50 | –
12 | CCCNc1ccc2c(c1)CCN(CC(=O)NCc1ccccc1)C2Cc1ccc(OC)c(OC)c1 (stereo not drawn) | < 50 | –
13 | COc1ccc(CCNc2ccc3c(c2)CCN(CC(=O)NCc2ccccc2)C3Cc2ccc(OC)c(OC)c2)cc1OC (stereo not drawn) | < 50 | Ke(app) [2]: 2180 nM; inhibition [3]: Active; inhibition [4]: Active; inhibition [5]: Active
14 | COc1ccc(CC2c3ccc(NCCN4CCCCC4)cc3CCN2CC(=O)NCc2ccccc2)cc1OC (stereo not drawn) | < 50 | –
15 | COc1ccc(CC2c3ccc(NC(=O)c4ccccc4)cc3CCN2CC(=O)NCc2ccccc2)cc1OC (stereo not drawn) | < 50 | –
16 | CCCCCN(C)c1ccc2c(c1)CCN(CC(=O)NCc1ccccc1)C2Cc1ccc(OC)c(OC)c1 (stereo not drawn) | < 50 | –
17 | COc1ccc(CC2c3ccc(N4CCCCC4)cc3CCN2CC(=O)NCc2ccccc2)cc1OC (stereo not drawn) | < 50 | –
18 | COc1ccc(CC2c3ccc(NS(C)(=O)=O)cc3CCN2CC(=O)NCc2ccccc2)cc1OC (stereo not drawn) | < 50 | –
19 | CCOC(=O)CNc1ccc2c(c1)CCN(CC(=O)NCc1ccccc1)C2Cc1ccc(OC)c(OC)c1 (stereo not drawn) | < 50 | Activity [6]: inactive; Activity [7]: inactive
20 | CCOC(=O)CCCNc1ccc2c(c1)CCN(CC(=O)NCc1ccccc1)C2Cc1ccc(OC)c(OC)c1 (stereo not drawn) | – | Activity [6]: inactive; Activity [7]: inactive
21 | CCOC(=O)CCNc1ccc2c(c1)CCN(CC(=O)NCc1ccccc1)C2Cc1ccc(OC)c(OC)c1 (stereo not drawn) | < 50 | Activity [6]: inactive; Activity [7]: inactive
22 | CCCCCNc1ccc2c(c1)CCN(CC(=O)NCc1ccccc1)C2Cc1ccc(OC)c(OC)c1 (stereo not drawn) | < 50 | –
23 | CCCCCCNC(=O)Nc1ccc2c(c1)CCN(CC(=O)NCc1ccccc1)C2Cc1ccc(OC)c(OC)c1 (stereo not drawn) | < 50 | –

Row | SMILES | inhibition [1] [%] | further results
24 | COC(=O)CCCCNc1ccc2c(c1)CCN(CC(=O)NCc1ccccc1)C2Cc1ccc(OC)c(OC)c1 (stereo not drawn) | < 50 | –
25 | CCCN(C)c1ccc2c(c1)CCN(CC(=O)NCc1ccccc1)C2Cc1ccc(OC)c(OC)c1 (stereo not drawn) | < 50 | Activity [6]: inactive; Activity [7]: inactive
26 | COc1ccc(CC2c3ccc(NCCCCOc4ccccc4)cc3CCN2CC(=O)NCc2ccccc2)cc1OC (stereo not drawn) | < 50 | –
27 | CCCCOc1ccc2c(c1)C(Cc1ccc(OC)c(OC)c1)N(CC(=O)NCc1ccccc1)CC2 (stereo not drawn) | < 50 | Activity [6]: inactive; Activity [7]: inactive
28 | COc1ccc(CC2c3ccc(NC(C)C)cc3CCN2CC(=O)NCc2ccccc2)cc1OC (stereo not drawn) | < 50 | –
29 | CCCOc1ccc2c(c1)C(Cc1ccc(OC)c(OC)c1)N(CC(=O)NCc1ccccc1)CC2 (stereo not drawn) | – | Ratio Ke (Homo sapiens [8]): 108; Activity [6]: inactive; Activity [7]: inactive
30 | COc1ccc(CC2c3ccc(NC(=O)Nc4ccccc4)cc3CCN2CC(=O)NCc2ccccc2)cc1OC (stereo not drawn) | < 50 | –
31 | COc1ccc(CC2c3ccc(NCc4cccnc4)cc3CCN2CC(=O)NCc2ccccc2)cc1OC (stereo not drawn) | < 50 | –
32 | COc1ccc(CC2c3ccc(OS(=O)(=O)c4ccccc4)cc3CCN2CC(=O)NCc2ccccc2)cc1OC (stereo not drawn) | < 50 | –
33 | COc1ccc(CC2c3ccc(OC(C)C)cc3CCN2CC(=O)NCc2ccccc2)cc1OC (stereo not drawn) | < 50 | –
34 | COc1ccc(CC2c3ccc(OCC(F)(F)F)cc3CCN2CC(=O)NCc2ccccc2)cc1OC (stereo not drawn) | < 50 | –
35 | CCCOc1ccc2c(c1)CCN(CC(=O)NCc1ccccc1)C2Cc1ccc(OC)c(OC)c1 (stereo not drawn) | < 50 | –
36 | COc1ccc(CC2c3ccc(NCc4ccccc4)cc3CCN2CC(=O)NCc2ccccc2)cc1OC (stereo not drawn) | < 50 | –
37 | COc1ccc(CC2c3cc(OC(C)C)ccc3CCN2CC(=O)NCc2ccccc2)cc1OC (stereo not drawn) | < 50 | Ratio Ke (Homo sapiens [9]): 201; Activity [6]: inactive; Activity [7]: inactive
38 | COc1ccc(CC2c3ccc(N4CCCC4)cc3CCN2CC(=O)NCc2ccccc2)cc1OC (stereo not drawn) | < 50 | –
39 | CCOC(=O)CCCCCCNc1ccc2c(c1)CCN(CC(=O)NCc1ccccc1)C2Cc1ccc(OC)c(OC)c1 (stereo not drawn) | < 50 | –
40 | CCCCCCNc1ccc2c(c1)CCN(CC(=O)NCc1ccccc1)C2Cc1ccc(OC)c(OC)c1 (stereo not drawn) | < 50 | –
41 | CCOc1ccc2c(c1)C(Cc1ccc(OC)c(OC)c1)N(CC(=O)NCc1ccccc1)CC2 (stereo not drawn) | < 50 | Ratio Ke (Homo sapiens [9]): 268; Activity [6]: inactive; Activity [7]: inactive
42 | CCOC(=O)CCCOc1ccc2c(c1)CCN(CC(=O)NCc1ccccc1)C2Cc1ccc(OC)c(OC)c1 (stereo not drawn) | < 50 | Activity [6]: inactive; inhibition [2]: Active; Ke(app) [3]: 1000 nM; inhibition [4]: Active; inhibition [5]: Active; Activity [7]: inactive
43 | COc1ccc(CC2c3ccc(NCCCc4ccccc4)cc3CCN2CC(=O)NCc2ccccc2)cc1OC (stereo not drawn) | < 50 | –
44 | COc1ccc(CC2c3ccc(N(C)CC4CC4)cc3CCN2CC(=O)NCc2ccccc2)cc1OC (stereo not drawn) | < 50 | –
45 | COc1ccc(CC2c3ccc(N(C)C)cc3CCN2CC(=O)NCc2ccccc2)cc1OC (stereo not drawn) | < 50 | –
46 | COc1ccc2c(c1)C(Cc1ccc(OC)c(OC)c1)N(CC(=O)NCc1ccccc1)CC2 (stereo not drawn) | – | Activity [6]: inactive; Activity [7]: inactive
